Legend:
Assay type in all cases: ADME
[1] = biological target: T1, Solute carrier family 15 member 1 (Homo sapiens, UniProt P46059); test: Drug uptake in Pichia pastoris GS115 expressing human recombinant PEPT1 at 5 uM after 30s by dual-channel liquid scintillation counting analysis in presence of TEA relative to control; conditions: 0.5 min
T1 sequence (P46059 whole entry): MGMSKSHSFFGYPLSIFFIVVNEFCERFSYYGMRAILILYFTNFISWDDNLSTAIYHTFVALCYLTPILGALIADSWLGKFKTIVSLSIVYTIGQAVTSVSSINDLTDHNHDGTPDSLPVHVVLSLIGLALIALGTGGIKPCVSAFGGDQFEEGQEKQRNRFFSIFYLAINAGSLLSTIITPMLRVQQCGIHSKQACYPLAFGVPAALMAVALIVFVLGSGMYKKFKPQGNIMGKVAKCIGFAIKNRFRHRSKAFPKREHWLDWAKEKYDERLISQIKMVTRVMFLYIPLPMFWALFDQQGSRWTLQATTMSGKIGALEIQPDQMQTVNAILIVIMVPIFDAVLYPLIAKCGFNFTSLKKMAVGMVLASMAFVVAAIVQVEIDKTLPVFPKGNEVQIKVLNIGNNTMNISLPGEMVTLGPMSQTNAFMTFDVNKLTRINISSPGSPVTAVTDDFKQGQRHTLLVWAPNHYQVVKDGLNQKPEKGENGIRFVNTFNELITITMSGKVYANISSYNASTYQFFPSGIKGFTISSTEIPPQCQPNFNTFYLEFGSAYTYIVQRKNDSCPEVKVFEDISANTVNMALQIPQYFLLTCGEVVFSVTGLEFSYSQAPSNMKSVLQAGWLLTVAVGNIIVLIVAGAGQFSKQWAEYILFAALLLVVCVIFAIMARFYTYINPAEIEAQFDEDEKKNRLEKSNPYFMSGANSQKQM
Procedure, shortened: (§1)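 [3H]GlySar 5.0 µM final, 30-s uptake at 24°C in 100 mM potassium phosphate pH 6.5, with or without a potential inhibitor at 10 mM. Cells are methanol-induced transformants. Values are vector-subtracted and expressed as percent of buffer control. Mean ± SE (n=3). ANOVA with Dunnett's test.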

[2] = biological target: T2, Solute carrier family 15 member 1 (Mus musculus, UniProt Q9JIP7); test: Drug uptake in Pichia pastoris GS115 expressing mouse recombinant PEPT1 at 5 uM after 30s by dual-channel liquid scintillation counting analysis in presence of cephapirin relative to control; conditions: 0.5 min; procedure, shortened: as §1
T2 sequence (Q9JIP7 whole entry): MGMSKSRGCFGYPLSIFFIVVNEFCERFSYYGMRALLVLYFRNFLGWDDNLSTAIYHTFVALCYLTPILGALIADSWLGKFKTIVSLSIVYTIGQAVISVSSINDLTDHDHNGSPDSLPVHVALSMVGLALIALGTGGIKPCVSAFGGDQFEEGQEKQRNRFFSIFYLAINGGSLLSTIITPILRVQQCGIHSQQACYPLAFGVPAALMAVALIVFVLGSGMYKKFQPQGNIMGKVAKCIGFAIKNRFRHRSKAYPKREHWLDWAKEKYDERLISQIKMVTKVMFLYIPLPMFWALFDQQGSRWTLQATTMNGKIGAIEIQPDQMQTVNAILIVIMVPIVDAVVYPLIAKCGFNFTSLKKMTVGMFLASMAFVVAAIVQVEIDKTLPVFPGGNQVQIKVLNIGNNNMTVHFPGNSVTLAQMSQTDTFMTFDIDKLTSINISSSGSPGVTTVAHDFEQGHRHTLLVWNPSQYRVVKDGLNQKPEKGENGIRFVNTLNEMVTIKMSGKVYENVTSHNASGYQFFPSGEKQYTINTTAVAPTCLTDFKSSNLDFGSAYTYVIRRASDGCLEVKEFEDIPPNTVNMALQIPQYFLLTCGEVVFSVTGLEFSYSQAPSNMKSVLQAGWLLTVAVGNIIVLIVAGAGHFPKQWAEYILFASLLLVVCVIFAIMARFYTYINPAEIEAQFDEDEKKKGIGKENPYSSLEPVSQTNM

[3] = biological target: T2, Solute carrier family 15 member 1; test: Drug uptake in Pichia pastoris GS115 expressing mouse recombinant PEPT1 at 5 uM after 30s by dual-channel liquid scintillation counting analysis in presence of GlyPro relative to control; conditions: 0.5 min; procedure, shortened: as §1
[4] = biological target: T2, Solute carrier family 15 member 1; test: Activity at mouse recombinant PEPT1 expressed in Pichia pastoris GS115 assessed as non-saturable rate constant after 30s by dual-channel liquid scintillation counting analysis
Procedure, shortened: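 [3H]GlySar concentration series 0.005-10 mM, 30-s uptake at 24°C in 100 mM potassium phosphate pH 6.5. Cells come from His+Mut+ GS115 transformants induced 20-24 h in methanol medium. Uptake is normalised to OD600. Data are fitted to Michaelis-Menten plus a first-order nonsaturable term (Kd), weighting unity. Parameters are mean ± SE (n=9).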

[5] = biological target: T3, Solute carrier family 15 member 1 (Rattus norvegicus, UniProt P51574); test: Drug uptake in Pichia pastoris GS115 expressing rat recombinant PEPT1 at 5 uM after 30s by dual-channel liquid scintillation counting analysis in presence of SITS relative to control; conditions: in vivo, 0.5 min; procedure, shortened: as §1
T3 sequence (P51574 whole entry): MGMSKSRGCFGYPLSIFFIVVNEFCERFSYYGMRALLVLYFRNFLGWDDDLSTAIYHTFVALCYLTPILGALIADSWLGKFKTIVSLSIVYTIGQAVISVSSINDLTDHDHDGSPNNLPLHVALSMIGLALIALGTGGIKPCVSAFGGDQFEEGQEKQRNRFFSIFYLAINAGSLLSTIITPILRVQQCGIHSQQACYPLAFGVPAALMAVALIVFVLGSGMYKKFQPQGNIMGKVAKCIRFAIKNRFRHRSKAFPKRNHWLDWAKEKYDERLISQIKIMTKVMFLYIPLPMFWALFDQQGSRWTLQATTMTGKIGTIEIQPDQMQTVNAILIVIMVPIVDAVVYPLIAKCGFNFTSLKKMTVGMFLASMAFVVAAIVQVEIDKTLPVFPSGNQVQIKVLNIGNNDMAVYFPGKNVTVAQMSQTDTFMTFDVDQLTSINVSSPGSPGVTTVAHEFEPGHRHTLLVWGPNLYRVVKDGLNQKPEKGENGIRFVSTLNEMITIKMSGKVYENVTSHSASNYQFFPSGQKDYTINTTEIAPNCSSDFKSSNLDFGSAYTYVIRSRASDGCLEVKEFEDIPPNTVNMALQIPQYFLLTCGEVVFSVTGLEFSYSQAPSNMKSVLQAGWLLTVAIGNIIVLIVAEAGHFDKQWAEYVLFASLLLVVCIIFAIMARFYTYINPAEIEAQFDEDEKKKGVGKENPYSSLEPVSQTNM

PEPT1 = biological target: T4, PEPT1 (Homo sapiens, UniProt P46059); test: Drug uptake in Pichia pastoris GS115 expressing human recombinant PEPT1 at 5 uM after 30s by dual-channel liquid scintillation counting analysis relative to vector control; conditions: read-out: FC
T4 sequence (P46059 whole entry): T1 sequence (P46059 whole entry)
Procedure, shortened: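 5.0 µM radiolabelled substrate uptake for 30 s at 24°C in pH 6.5 phosphate buffer by induced transformants. Radioactivity is counted by liquid scintillation and normalised to OD600. Results are compared with pPIC3.5K vector-alone cells. Mean ± SE (n=6).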

[6] = biological target: T1, Solute carrier family 15 member 1; test: Drug uptake in Pichia pastoris GS115 expressing human recombinant PEPT1 at 5 uM after 30s by dual-channel liquid scintillation counting analysis relative to control; conditions: 0.5 min; procedure, shortened: as §1

- Drug uptake [1]: 113%
- Drug uptake [2]: 83.7%
- Drug uptake [3]: 1.9%
- Kd [4]: 2.21 uL/OD/min
- Drug uptake [5]: 107%
- uptake ratio at 0.5 min, 5 µM (PEPT1): 23
- Drug uptake [6]: 100%
SMILES: [3H]C(C(=O)O)N(C)C(=O)CN (configuration not stated)
